Measured values of several laboratories.
Cell line: HepG2
Effect on: cell growth or viability

Compound | assay | setting | measurement | value
COc1ccc(C=NNC(=O)c2sc(Nc3ccccc3)c(C(=O)Nc3ccc(OC)cc3)c2NC(C)=O)cc1 | SRB | 1 nM, 48 h | viability | 102%
CCOC(=O)c1ccc(-n2c(N)c(C#N)c(CC#N)c(C#N)c2=O)cc1 | MTT | 25 µM, 24 h | viability | 50.9%
O=C(CN1C(=O)/C(=C/c2ccncc2)SC1=S)Nc1ccccc1 | MTT | 10 µM | inhibition | 11.8%
Cc1ccc(/C=N/NC(=O)c2ccc(Nc3cc(C)nc4c(O)cccc34)cc2)cc1 | MTT | 20 µM | inhibition | 41.3%
CCOc1ccc(-c2nc3ccccc3n2Cc2ccccc2)cc1 | MTT | – | IC50 | 33.8 µM
COc1ccc(-c2cc(-c3ccc4oc(=O)cc(C)c4c3O)nc(N)n2)cc1 | MTT | 128 µg/mL, 72 h | inhibition | 40%
CC(=O)Oc1ccc(/C=N/NC(=O)c2ccc(Nc3cc(C)nc4c(O)cccc34)cc2)cc1 | MTT | 20 µM | inhibition | 56.7%
Cc1ccc(-c2cc(-c3ccc4oc(=O)cc(C)c4c3O)nc(N)n2)cc1 | MTT | 128 µg/mL, 72 h | inhibition | 27%
CCOC(=O)c1ccc(-n2c(C)cc(C)c(C#N)c2=O)cc1 | MTT | 100 µM, 24 h | viability | 36.4%
Cc1cc(=O)oc2ccc(-c3cc(-c4cccs4)nc(N)n3)c(O)c12 | MTT | 2 µg/mL, 72 h | inhibition | 0%
CSc1ccc(-c2nc3ccccc3[nH]2)cc1 | MTT | 48 h | IC50 | 40.1 µM
COc1ccc(NC(=O)c2c(Nc3ccccc3)sc(C#N)c2NC(=O)CNc2ccc(OC)c(OC)c2)cc1 | SRB | 10 µM, 48 h | viability | 71.4%
O=C(CN1C(=O)/C(=C/c2cccc(Br)c2)SC1=S)Nc1ccccc1 | MTT | 10 µM | inhibition | 12.7%
O=C(N/N=C/c1cccn1CCN1CCCCC1)Nc1cc2c(Nc3ccc(F)c(Cl)c3)ncnc2cc1O[C@H]1CCOC1 | MTT | 72 h | IC50 | 0.59 µM
CCn1cc(-c2nc(C)no2)c(=O)c2cc(F)c(N3CCC(c4ccccc4)CC3)cc21 | ATP luminescence | 48 h | EC50 | > 40 µM
CC(C)(CO)Cn1nc(-c2ccc3nc(OC4CC4)ccc3c2)c2c(N)ncnc21 | – | – | GI50 | > 10 µM
COc1ccc(NC(=O)c2c(Nc3ccccc3)sc(C#N)c2NC(=O)CNc2ccc(O)cc2)cc1 | SRB | 10 nM, 48 h | viability | 92.1%
COc1cccc(/C=C2\SC(=S)N(CC(=O)Nc3ccccc3)C2=O)c1 | MTT | 10 µM | inhibition | 13.9%
CCOc1cc(-c2nc3ccc(C)cc3[nH]2)ccc1O | MTT | 48 h | IC50 | 77.1 µM
CCOC(=O)c1ccc(-n2c(-c3ccc(C)cc3)cc(-c3ccc(O)cc3)c(C#N)c2=O)cc1 | MTT | 100 µM, 24 h | viability | 18.3%
O=C(N/N=C/c1cccn1CCCN1CCCC1)Nc1cc2c(Nc3ccc(F)c(Cl)c3)ncnc2cc1O[C@H]1CCOC1 | MTT | 72 h | IC50 | 0.67 µM
CCn1cc(-c2nc(C)no2)c(=O)c2cc(F)c(N3CCC(F)(F)CC3)cc21 | ATP luminescence | 48 h | EC50 | > 40 µM
CCOC(=O)c1ccc(-n2c(C)cc(/C=C/c3ccc(OCC)cc3)c(C#N)c2=O)cc1 | MTT | 12.5 µM, 24 h | viability | 90.3%
Cc1ccc2nc(-c3ccc(Cl)c(Cl)c3)n(Cc3ccccc3)c2c1 | MTT | – | IC50 | > 100 µM

Compound | assay | setting | measurement | value
COc1ccc(NC(=O)c2c(Nc3ccccc3)sc(C#N)c2NC(=O)CNc2ccccc2[N+](=O)[O-])cc1 | SRB | 10 nM, 48 h | viability | 92.5%
CN(C)C/C=N/NC(=O)Nc1cc2c(Nc3ccc(F)c(Cl)c3)ncnc2cc1O[C@H]1CCOC1 | MTT | 72 h | IC50 | 3.08 µM
Cc1cc(=O)oc2ccc(-c3cc(-c4ccc(Cl)cc4)nc(N)n3)c(O)c12 | MTT | 128 µg/mL, 72 h | inhibition | 87%
O=C(CN1C(=O)/C(=C/c2cccc([N+](=O)[O-])c2)SC1=S)Nc1ccccc1 | MTT | 10 µM | inhibition | 24.2%
COc1ccc(NC(=O)c2c(Nc3ccccc3)sc(C#N)c2NC(=O)CNc2ccccc2)cc1 | SRB | 10 nM, 48 h | viability | 90.3%
CC(=O)Nc1cccc(-n2c(=O)n(C3CC3)c(=O)c3c(Nc4ccc(I)cc4F)n(C)c(=O)c(C)c32)c1 | resazurin | 1.56 nM, 72 h | viability | 96.4%
CCOC(=O)c1ccc(NC(=O)C2=C3C(=Nc4ccccc43)NC2=O)cc1 | MTT | 3.125 µM, 24 h | viability | 100%
COc1ccc(NC(=O)c2c(Nc3ccccc3)sc(C(=O)NN=Cc3ccc(Br)cc3)c2NC(C)=O)cc1 | SRB | 10 nM, 48 h | viability | 92.7%
Cc1ccc2nc(-c3cccc([N+](=O)[O-])c3)[nH]c2c1 | MTT | 48 h | IC50 | 71.4 µM
CCOC(=O)c1ccc(-n2c(C)cc(/C=C/c3ccc(OC)cc3)c(C#N)c2=O)cc1 | MTT | 12.5 µM, 24 h | viability | 83.5%
COc1cccc(NC(=O)CN2C(=O)/C(=C/C3CC3)SC2=S)c1 | MTT | 10 µM | inhibition | 12.1%
Cc1cc(=O)oc2ccc(-c3cc(-c4cccc(Cl)c4)nc(N)n3)c(O)c12 | MTT | 2 µg/mL, 72 h | inhibition | 0%
CCn1cc(-c2nc(C)no2)c(=O)c2cc(F)c(N3CCOCC3)cc21 | ATP luminescence | 48 h | EC50 | > 40 µM
O=C(CN1C(=O)/C(=C/c2ccc(F)cc2)SC1=S)Nc1ccccc1 | MTT | 10 µM | inhibition | 6.59%
COc1ccc(NC(=O)c2c(Nc3ccccc3)sc(C(=O)NN=Cc3cc(OC)c(OC)c(OC)c3)c2NC(C)=O)cc1 | SRB | 10 µM, 48 h | viability | 42.9%
COc1cc2c(c(OC)c1OC)-c1ccc(OC)c(=O)cc1[C@@H](NC(C)=O)CC2 | MTT | 10 µM | inhibition | 56.4%
Cc1cc(=O)oc2ccc(-c3cc(-c4ccccc4)nc(N)n3)c(O)c12 | MTT | 128 µg/mL, 72 h | inhibition | 20%
COc1ccc(-c2nc3ccc(C)cc3[nH]2)cc1OC | MTT | 48 h | IC50 | 43.6 µM
CCOC(=O)c1ccc(N2C(N)=C(C#N)C3(C(=O)Nc4ccccc43)C(C#N)=C2O)cc1 (stereo not drawn) | MTT | 50 µM, 24 h | viability | 17.9%
COc1ccc(NC(=O)c2c(Nc3ccccc3)sc(C(=O)NN=Cc3ccc(Cl)cc3)c2NC(C)=O)cc1 | SRB | 1 nM, 48 h | viability | 100%
CCOc1ccc(-c2nc3ccc(C)cc3[nH]2)cc1 | MTT | 48 h | IC50 | 27.4 µM
CCn1cc(-c2nnc(-c3cccnc3)o2)c(=O)c2cc(F)c(N3CCC(C)CC3)cc21 | ATP luminescence | 48 h | EC50 | > 40 µM
Clc1ccc(-c2nc3ccccc3n2Cc2ccccc2)cc1Cl | MTT | – | IC50 | 49.9 µM
CCn1cc(-c2nc(C)no2)c(=O)c2cc(F)c(N3CCCCC3)cc21 | ATP luminescence | 48 h | EC50 | > 40 µM
